Bioassay records from PubChem.
SMARCA2 activ = SMARCA2 function activation, primary screen. activation, % at 9.1 µM. MG213 cells, MMTV-luciferase reporter, dexamethasone, overnight. hit rate 1% among 370,000; in the data active = activation above about 7.8%;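 note: 0% = vehicle wells and 100% = reference activator wells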
H9c2 TAG inh = triacylglycerol accumulation inhibition | H9c2 cells, Nile Red lipid (TAG) fluorescence; cells loaded with 200 µM oleic acid | AID 651582 | hit rate 0.66% among 230,000 | inhibition, % at 12.5 µM;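 active = pattern-corrected inhibition of lipid staining of at least 50% with the nuclear-stain viability signal not falling by more than 50%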;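 note: 0% = DMSO wells and 100% = triacsin C control wells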
TbMetRS inhib = blocks T. brucei methionyl-tRNA synthetase activity; purified T. brucei MetRS, ATP depletion, Kinase-Glo luminescence; hit rate 0.4% among 360,000; inhibition, % at 11.9 µM;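 active = inhibition above a per-plate cutoff of the control wells' mean inhibition plus 3 SD, cut at about 5.5% in these data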;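 note: 0% = DMSO wells median and 100% = median of wells with control inhibitor compound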
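Measured by: Kinase-Glo luciferase luminescence reporting remaining unconsumed ATP. Material: purified T. brucei MetRS enzyme. Doses: 11.9 µM compound single dose, 0.9% DMSO. Medium: HEPES buffer containing pyrophosphatase, BSA, spermine, DTT. Times: 15 min preincubation, 2 h reaction, all 25 °C. Reagent: methionine, ATP and bulk E. coli tRNA.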
Efflux pump inh = inhibitors of Candida antifungal efflux pumps expressed in yeast | inhibition, % at 10 µM | S. cerevisiae Candida pump triplex, Nile Red efflux | AID 485275 | hit rate 0.44% among 330,000;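 active = plate passing quality check with inhibition over a set limit, or well fluorescence over plate mean plus 4 SD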;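 note: Nile Red retained in pooled yeast measured as flow cytometry median fluorescence; 0% = buffer negative control and 100% = Enniatin B positive control; higher means more Nile Red kept so more efflux inhibition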
AHR act = human AHR activation; P35869; hit rate 2.5% among 320,000; AHR-responsive luciferase reporter cells, luminescence; activation, % at 5 µM; in the data active = activation above about 47%;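 note: 0% = vehicle wells and 100% = reference agonist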
Target sequence (P35869 whole entry, looked up): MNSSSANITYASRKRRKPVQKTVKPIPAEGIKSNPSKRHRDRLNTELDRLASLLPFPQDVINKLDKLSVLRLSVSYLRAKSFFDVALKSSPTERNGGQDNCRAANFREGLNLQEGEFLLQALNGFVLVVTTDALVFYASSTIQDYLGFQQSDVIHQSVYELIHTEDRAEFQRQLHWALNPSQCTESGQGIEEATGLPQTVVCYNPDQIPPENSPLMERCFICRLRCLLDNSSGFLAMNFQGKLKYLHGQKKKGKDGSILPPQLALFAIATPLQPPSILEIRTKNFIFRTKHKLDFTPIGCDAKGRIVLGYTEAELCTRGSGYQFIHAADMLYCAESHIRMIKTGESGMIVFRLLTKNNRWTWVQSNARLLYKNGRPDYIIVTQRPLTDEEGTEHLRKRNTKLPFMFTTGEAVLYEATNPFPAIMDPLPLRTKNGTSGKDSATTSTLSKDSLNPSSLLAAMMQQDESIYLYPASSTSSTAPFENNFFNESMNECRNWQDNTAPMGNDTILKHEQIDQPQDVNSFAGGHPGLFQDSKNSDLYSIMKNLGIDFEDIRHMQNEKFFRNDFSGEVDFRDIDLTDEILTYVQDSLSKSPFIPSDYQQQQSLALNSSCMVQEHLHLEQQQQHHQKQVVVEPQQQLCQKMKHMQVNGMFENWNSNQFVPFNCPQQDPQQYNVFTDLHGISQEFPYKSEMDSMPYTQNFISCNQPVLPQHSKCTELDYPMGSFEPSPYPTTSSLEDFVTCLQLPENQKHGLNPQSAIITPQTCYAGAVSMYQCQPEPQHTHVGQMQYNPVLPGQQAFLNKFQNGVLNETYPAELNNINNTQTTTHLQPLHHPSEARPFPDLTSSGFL
The depositor's hits bear a star; nt = not tested or not shown. The list is not random: actives were taken first. Their share in the collection is about 4.1%.

SMILES | SMARCA2 activ | H9c2 TAG inh | TbMetRS inhib | Efflux pump inh | AHR act
COc1cc(OC)cc(C(=O)NC(=S)NCCc2ccccc2)c1 | -1.7 | nt | -0.1 | 0.0 | 69.1*
COc1ccc(NC(=S)NC(=O)Cc2ccccc2)c(OC)c1 | -1.2 | -6.3 | -1.1 | -0.2 | 47.9*
Cc1ccc(N)cc1O | -6.1 | nt | 0.2 | 0.0 | 31.7
COc1ccc2c(c1)[C@H]1[C@H](CO2)[C@H](c2ccccc2)[C@]2(C)C(=O)Nc3cc(Cl)ccc3C(=O)N12 | nt | 12.9 | 0.4 | 0.3 | 16.5
COc1ccc(-n2c(C)cc(C3=NNC(=NC4CC4)SC3)c2C)cc1 | 9.8* | -2.2 | -0.7 | nt | nt
C=CCN1[C@@H](CC(C)C)COc2cccc(N3CCCC3)c2S1(=O)=O | -3.9 | nt | nt | nt | nt
CCOC(=O)[C@@]12CCCC=C1N(CCc1ccc(Cl)cc1)C(=O)[C@H]2CC(=O)NCCCCc1ccccc1 | -2.3 | nt | nt | nt | nt
CN(Cc1ccccc1)C(=O)OCc1cn(Cc2cc(F)cc(F)c2)nn1 | -2.4 | nt | nt | nt | nt
COc1cc([N+](=O)[O-])cc(/C=C2/SC(=S)N(Cc3ccccc3)C2=O)c1O | -3.7 | nt | -0.8 | 3.0* | -0.6
CCCC(=O)N/C(N)=N/c1nc(C)c2ccccc2n1 | -3.6 | -10.2 | -0.3 | -0.1 | 59.7*
COc1ccc(S[C@]2(C(=O)N(C)C)CC(=O)N(C(=O)Nc3ccc(C)c(Cl)c3)[C@@H]2c2ccc(OC)cc2)cc1 | -5.2 | nt | nt | nt | nt
Cc1c(=O)n(OCc2cccc(F)c2)c2ccccc2[n+]1[O-] | -1.0 | 8.1 | -0.3 | 0.0 | 84.0*
COc1ccc2nc(C)cc(NCCN3CCOCC3)c2c1 | -0.3 | nt | 0.1 | 0.1 | 0.2
CC(C)C/C=C1\CCc2c([nH]c3ccccc23)C1=O | 5.0 | -10.5 | 3.6 | 0.0 | 63.6*
CC1=Nn2c(nnc2-c2cc(-c3ccccc3)n[nH]2)SC1 | 1.5 | 20.9 | -1.6 | 0.0 | 78.9*
Cc1cc(O)cc(=O)n1-c1cc(F)c(F)c(F)c1 | -3.0 | nt | nt | nt | nt
CCc1ccc2oc(C(=O)Nc3nonc3C)c(C)c2c1 | 1.5 | nt | -0.7 | 0.1 | -5.7
O=c1c2cc(Br)ccc2nc(-c2ccc(Cl)cc2)n1O | -1.4 | nt | -0.9 | -0.4 | 50.2*
Cn1ccnc1CN1CCC[C@]2(CC[C@H](CCC#N)O2)C1 | -4.4 | nt | nt | nt | nt
O=C(NCc1ccc(Cl)cc1)C1CCCN(c2cnccn2)C1 (centres undefined) | 1.3 | nt | -0.2 | -0.1 | 78.2*
COc1ccc(/C(O)=C2/C(=O)C(=O)N(c3ncccn3)C2c2ccc(OC)cc2)cc1 (centres undefined) | -1.2 | -4.7 | 0.1 | -0.1 | -4.0
COc1ccccc1Cc1c(-c2ccccc2)nc2ccc(C)cn12 | 1.6 | nt | nt | nt | nt
Clc1cccc(CSc2ncnc3sc4c(c23)CCCC4)c1 | -2.5 | nt | nt | nt | nt
CCNC(=O)N(C)[C@H]1C[C@H]2c3[nH]c4c(-c5cccc(C)c5)cccc4c3CCN2C(=O)[C@H]1[C@H](C)O | -1.6 | nt | nt | nt | nt
Cc1cccnc1NC(=O)/C=C/c1ccc2c(c1)OCO2 | 2.2 | nt | 0.1 | -0.3 | 36.7
SMILES | SMARCA2 activ | H9c2 TAG inh | TbMetRS inhib | Efflux pump inh | AHR act
Cn1nc(-c2ccc(Cl)cc2)c2cc(C(=O)NCCN3CCOCC3)sc21 | 0.5 | 20.2 | -0.4 | 0.0 | 49.9*
COC(=O)c1cnc2ccccc2n1 | 7.8* | -10.6 | -0.8 | -0.1 | -1.7
CC(C)CNC(=O)OCc1cn(Cc2ccc(C(F)(F)F)cc2)nn1 | -1.3 | nt | nt | nt | nt
CCCCNC(=O)C[C@@H]1C[C@]2(C(=O)OCC)CCC3=C2N(CCC3)C1=O | -2.5 | nt | nt | nt | nt
O=C(N[C@H](C(=O)N1CCC[C@H]1C(=O)NCc1ccccc1)C1CCCCC1)c1ccc(Cl)c(Cl)c1 | -4.9 | nt | nt | nt | nt
CC(=O)c1c(C)[nH]c(C(=O)NC2=NCCS2)c1C | 2.3 | 20.2 | -1.0 | -0.1 | 75.2*
C=CCN=C1NC(c2ccccc2C(F)(F)F)C(C(=O)OC)=C(C)N1Cc1ccccc1C(F)(F)F (centres undefined) | -1.5 | nt | nt | nt | nt
O=C(N/N=C/c1cccc([N+](=O)[O-])c1)C1CC1c1ccccc1 (centres undefined) | 9.1* | nt | 0.2 | -0.1 | 8.1
Cc1nc2cc3c(cc2c(C)c1C(=O)OC(C)C)OCO3 | 3.2 | nt | 0.0 | -0.8 | 63.6*
Cc1cc(N/N=C/c2ccc(O)cc2O)nc(-c2ccccc2O)n1 | nt | nt | 0.2 | -0.1 | 11.7
Cc1cccc(N/C=C/C(=C(C#N)C#N)N(C)C)c1 | -0.6 | nt | -0.9 | 0.1 | 48.2*
Cc1cccc(NC(=O)c2cccc3c2-c2ccccc2C3=O)n1 | 0.7 | -13.7 | 0.4 | -0.1 | 4.6
O=C(Nc1ccc(Br)c(C(F)(F)F)c1)c1ccccc1 | -2.9 | nt | 0.6 | -7.1 | 50.6*
CN1CCCN(C(=O)C2CCN(c3ncnc4c3sc3cccc(F)c34)CC2)CC1 | 1.3 | nt | nt | nt | nt
CCSc1ncc(/C=N/Nc2ccc(F)cc2)n1C | 0.9 | -10.9 | -1.7 | 0.0 | 77.2*
Cc1ccc(NC(=O)Nc2ncccc2C)cc1 | 5.9 | 31.0 | -1.4 | 0.0 | 57.4*
Cc1noc(C)c1COc1cccc(C(=O)OCC(=O)NCCN2C(=O)CSC2=O)c1 | -1.2 | 5.4 | -0.2 | 0.1 | -1.1
N#C/C(=C/c1ccc(-c2ccccc2)o1)c1nc(-c2cccs2)cs1 | 0.3 | -60.4 | -0.9 | 2.3 | 53.9*
CCCN1C(=O)/C(=C2\SC(N3CCCCC3)=NC2=O)c2ccccc21 | 5.9 | 50.6* | -0.2 | 0.0 | 18.5
O=C(Cc1cccc2c(=O)cc(-c3ccccc3)oc12)OCCN1CCOCC1 | -2.1 | nt | -1.3 | nt | nt
O=C1/C(=C\Nc2ccc(Cl)cc2)CCN1c1ncccn1 | 5.2 | -2.7 | -1.6 | -0.1 | 51.7*
COCC(=O)Nc1nc(-c2ccccc2)ns1 | 0.1 | nt | 0.6 | 0.1 | 47.0*
O=C(CSc1nnc(-c2ccncc2)n1-c1ccc(Br)cc1)c1ccccc1 | -1.1 | nt | nt | nt | nt
Clc1ccc(-c2nnc(SCc3cccc4ccccc34)n2-c2ccc(Cl)cc2)cc1 | -5.0 | nt | nt | nt | nt
Cn1c(N)c(-c2nc3cccnc3n2C)sc1=S | -3.0 | 9.0 | -0.6 | 0.1 | 51.2*
SMILES | SMARCA2 activ | H9c2 TAG inh | TbMetRS inhib | Efflux pump inh | AHR act
CC(=O)Nc1sc2c(c1C#N)CCCC2 | -1.6 | -4.5 | -1.2 | 0.3 | 8.0
COc1ccc(C(=O)CSc2nnc(-c3cccnc3)n2-c2ccccc2)cc1 | -1.6 | nt | nt | nt | nt
Cc1ccc(S(=O)(=O)N2CCCN(C(=O)c3cc4ccccc4[nH]3)CC2)cc1 | 2.4 | nt | 0.3 | -0.1 | 62.4*
CCCc1cc(C(=O)Nc2cccc(C(C)=O)c2)no1 | 7.9* | 1.2 | -0.2 | 0.2 | 5.7
COc1ccc(NC(=O)/C(Cl)=C(/Cl)S(=O)Cc2ccccc2)cn1 (centres undefined) | -7.3 | 95.6* | -0.8 | -0.1 | -13.3
C#CCNC(=O)C[C@H]1C[C@@]2(C(=O)OC)C(=C[C@H](C3CCCC3)O[C@@H]2C)N(Cc2ccco2)C1=O | -2.3 | nt | nt | nt | nt
Cc1cccc(Nc2nnc(SCC(=O)c3c(N)n(C4CC4)c(=O)[nH]c3=O)s2)c1 | -2.9 | -3.9 | -0.5 | 0.3 | 4.1
CCC[C@@H](/C=C/C(=O)OC(C)(C)C)Sc1ccc(OC)cc1 | 0.0 | nt | nt | nt | nt
COc1cccc(C(=O)NCCN2C(=O)C3C4C=CC(C4)C3C2=O)c1 (centres undefined) | -0.1 | nt | nt | nt | nt
